The values that follow come from ChEMBL document CHEMBL1134624, “Potent and selective ET-A antagonists. 1. Syntheses and structure-activity relationships of N-(6-(2-(aryloxy)ethoxy)-4-pyrimidinyl)sulfonamide derivatives” (J Med Chem, 2001).

The target in one experiment is T1, Endothelin receptor type B (Homo sapiens, UniProt P24530).
T1 sequence (P24530 whole entry): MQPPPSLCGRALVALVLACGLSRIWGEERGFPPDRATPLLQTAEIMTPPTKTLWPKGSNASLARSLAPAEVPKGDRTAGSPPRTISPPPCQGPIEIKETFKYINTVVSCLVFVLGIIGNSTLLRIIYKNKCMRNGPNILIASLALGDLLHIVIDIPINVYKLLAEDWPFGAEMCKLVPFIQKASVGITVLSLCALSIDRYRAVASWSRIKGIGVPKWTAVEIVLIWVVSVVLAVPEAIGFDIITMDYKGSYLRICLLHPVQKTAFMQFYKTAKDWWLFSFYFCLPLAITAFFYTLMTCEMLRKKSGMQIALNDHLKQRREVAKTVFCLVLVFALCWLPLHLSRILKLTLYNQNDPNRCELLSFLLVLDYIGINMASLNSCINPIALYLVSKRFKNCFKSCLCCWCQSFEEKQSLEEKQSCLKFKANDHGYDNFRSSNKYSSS
Description: In vitro for specific binding of [125I]ET1 to GHcell expressed in Endothelin B receptor.
Details: not given
As for `Cc1ccc(-c2c(NS(=O)(=O)c3ccc(C(C)(C)C)cc3)ncnc2OCCOc2ncc(Cl)cn2)cc1` [listing 1 of 2 here], the IC50 (usually the concentration that inhibits the measured activity by half) was found to be 28 nM.

Consider `COc1cnc(OCCOc2ncnc(NS(=O)(=O)c3ccc(C(C)(C)C)cc3)c2-c2ccc(C)cc2)nc1` [listing 1 of 2 here], for which the IC50 turned out to be 240 nM. Compared with the last compound, the IC50 is about 8.6-fold higher.

Another experiment has as its target T2, Endothelin-1 receptor (Sus scrofa, UniProt Q29010).
T2 sequence (Q29010 whole entry): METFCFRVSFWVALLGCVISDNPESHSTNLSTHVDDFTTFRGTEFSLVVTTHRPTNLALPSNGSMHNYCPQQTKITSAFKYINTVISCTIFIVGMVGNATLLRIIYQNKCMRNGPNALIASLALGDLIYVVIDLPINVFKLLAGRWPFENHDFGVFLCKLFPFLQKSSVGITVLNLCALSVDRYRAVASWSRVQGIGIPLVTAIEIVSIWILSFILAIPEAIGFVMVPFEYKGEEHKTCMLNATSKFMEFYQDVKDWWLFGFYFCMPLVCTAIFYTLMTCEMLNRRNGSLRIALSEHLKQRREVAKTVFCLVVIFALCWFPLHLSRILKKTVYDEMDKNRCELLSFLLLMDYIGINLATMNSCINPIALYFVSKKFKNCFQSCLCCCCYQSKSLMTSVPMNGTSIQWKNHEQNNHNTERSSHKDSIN
Description: In vitro inhibition of [125I]ET1 binding to Endothelin A receptor in porcine aortic membrane from endothelial cells. It is filed as cell membranes. The note with it: in the assay text read “with endothelium removed” for “from endothelial cells”. In short, it runs like this: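 Endothelium-free porcine aorta homogenized in 10 mM MOPS (pH 7.4) with 20% sucrose. Membranes spun 1000g 15 min, then supernatant 90000g 45 min, and resuspended in 5 mM HEPES-Tris. Incubated with 20 pM final 125I-ET-1 and graded compound concentrations in 50 mM Tris-HCl pH 7.4, 0.1% BSA, protease inhibitors, EDTA, 2 h at 25 °C. Filtered, washed, gamma-counted.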
Take `COc1cccc(Oc2c(NS(=O)(=O)c3ccc(C(C)(C)C)cc3)ncnc2OCCOc2ccccc2)c1`: the IC50 worked out at 65 nM.

As to `COc1ccc(S(=O)(=O)Nc2ncnc(OCCOc3ncc(Br)cn3)c2-c2ccc(C)cc2)cc1`, the IC50 came out at 0.76 nM.

`Cc1ccc(-c2c(NS(=O)(=O)c3ccc4ccccc4c3)ncnc2OCCOc2ncc(Br)cn2)cc1` came in with an IC50 of 1 nM.

The compound `CSc1cnc(OCCOc2ncnc(NS(=O)(=O)c3ccc(C(C)(C)C)cc3)c2-c2ccc(C)s2)nc1` registered an IC50 of 0.16 nM.

`COc1ccccc1Oc1c(NS(=O)(=O)c2ccc(C(C)(C)C)cc2)ncnc1OCCOc1ncc(Br)cn1` came in with a half-inhibitory concentration (IC50) of 0.0039 nM. Compared with the last compound, the IC50 is about 41-fold lower.

Take `COc1ccc(S(=O)(=O)Nc2ncnc(OCCOc3ncc(Br)cn3)c2-c2ccc(C)cc2)cc1OC`: the half-inhibitory concentration (IC50) was determined as 0.64 nM.

Regarding `CSc1cnc(OCCOc2ncnc(NS(=O)(=O)c3ccc(C(C)(C)C)cc3)c2-c2ccco2)nc1`, the IC50 worked out at 2.9 nM.

The compound `Cc1ccc(-c2c(NS(=O)(=O)c3ccc(C(C)(C)C)cc3)ncnc2OCCOc2ncc(Br)cn2)cc1` came in with an IC50 below 0.001 nM.

In turn, `COc1cnc(OCCOc2ncnc(NS(=O)(=O)c3ccc(C(C)(C)C)cc3)c2-c2ccc(C)cc2)nc1` [listing 2 of 2 here] yielded an IC50 of 0.0017 nM. That is a picomolar value.

With `COc1cccc(Oc2c(NS(=O)(=O)c3ccc(C(C)(C)C)cc3)ncnc2OCCOc2cccnn2)c1`, the IC50 was 51.4 nM. This IC50 lies about 30000-fold higher than the previous one.

In turn, `COc1cccc(Oc2c(NS(=O)(=O)c3ccc(C(C)(C)C)cc3)ncnc2OCCOc2nccc(C)n2)c1` displayed an IC50 of 39.4 nM.

`COc1cccc(Oc2c(NS(=O)(=O)c3ccc(C(C)(C)C)cc3)ncnc2OCCOc2ccccn2)c1` had an IC50 of 8.8 nM.

`COc1cccc(Oc2c(NS(=O)(=O)c3ccc(C(C)(C)C)cc3)ncnc2OCCOc2ncccn2)c1`: the 50% inhibitory concentration (IC50) stood at 1.9 nM.

In the case of `COc1cnc(OCCOc2ncnc(NS(=O)(=O)c3ccc(C(C)(C)C)cc3)c2Oc2cccc(OC)c2)nc1`, the IC50 stood at 0.015 nM.

Consider `COc1ccccc1Oc1c(NS(=O)(=O)c2ccc(C(C)(C)C)cc2)ncnc1OCCOc1ncc(SC)cn1`, for which the IC50 was found to be 0.37 nM. Compared with the last compound, the IC50 is about 25-fold higher.

With `Cc1ccc(-c2c(NS(=O)(=O)c3cccs3)ncnc2OCCOc2ncc(Br)cn2)cc1`, the IC50 turned out to be 3.1 nM.

As to `COc1cccc(Oc2c(NS(=O)(=O)c3ccc(C(C)(C)C)cc3)ncnc2OCCOc2ncc(Br)cn2)c1`, the IC50 is 0.051 nM. Compared with the last compound, the IC50 is about 61-fold lower.

For the compound `COc1cccc(Oc2c(NS(=O)(=O)c3ccc(C(C)(C)C)cc3)ncnc2OCCOc2cnc3ccccc3n2)c1`, the IC50 was determined as 45.4 nM.

Regarding `CSc1cnc(OCCOc2ncnc(NS(=O)(=O)c3ccc(C(C)(C)C)cc3)c2-c2ccc(C(F)(F)F)cc2)nc1`, the half-inhibitory concentration (IC50) was found to be 0.0017 nM.

For the compound `COc1cccc(Oc2c(NS(=O)(=O)c3ccc(C(C)(C)C)cc3)ncnc2OCCOc2ncc(C)cn2)c1`, the IC50 is 0.86 nM.

For the compound `COc1cccc(Oc2c(NS(=O)(=O)c3ccc(C(C)(C)C)cc3)ncnc2OCCOc2ncc(Cl)cn2)c1`, the IC50 was found to be 0.059 nM. This IC50 is about 15-fold lower than that of the compound before.

The compound `COCCOc1ncnc(NS(=O)(=O)c2ccc(C(C)(C)C)cc2)c1Oc1cccc(OC)c1` came in with an IC50 of 92 nM.

For `Cc1ccc(-c2c(NS(=O)(=O)c3ccc(C(F)(F)F)cc3)ncnc2OCCOc2ncc(Br)cn2)cc1`, the concentration for half-maximal inhibition (IC50) was 1.4 nM.

The compound `COc1cccc(Oc2c(NS(=O)(=O)c3ccc(C(C)(C)C)cc3)ncnc2OCCNc2ncccn2)c1` yielded an IC50 above 100 nM.

In turn, `CSc1cnc(OCCOc2ncnc(NS(=O)(=O)c3ccc(C(C)(C)C)cc3)c2-c2ccc(C(C)C)cc2)nc1` had a 50% inhibitory concentration (IC50) of 1.2 nM.

Regarding `COc1cccc(-c2c(NS(=O)(=O)c3ccc(C(C)(C)C)cc3)ncnc2OCCOc2ncc(SC)cn2)c1`, the IC50 is 0.028 nM. This IC50 lies about 43-fold lower than the previous one.

`COc1ccccc1Sc1c(NS(=O)(=O)c2ccc(C(C)(C)C)cc2)ncnc1OCCOc1ncc(Br)cn1`: the IC50 turned out to be 0.018 nM.

The compound `Cc1ccc(-c2c(NS(=O)(=O)c3ccc(-c4ccccn4)s3)ncnc2OCCOc2ncc(Br)cn2)cc1` returned a half-inhibitory concentration (IC50) of 3.4 nM.

`CSc1cnc(OCCOc2ncnc(NS(=O)(=O)c3ccc(C(C)(C)C)cc3)c2-c2ccc(C)cc2)nc1` returned a 50% inhibitory concentration (IC50) below 0.001 nM.

Compound `Cc1ccc(-c2c(NS(=O)(=O)c3ccc(C(C)(C)C)cc3)ncnc2OCCOc2ncc(-c3ccco3)cn2)cc1` displayed an IC50 below 0.001 nM.

Turning to `Cc1ccc(-c2c(NS(=O)(=O)c3ccc(I)cc3)ncnc2OCCOc2ncc(Br)cn2)cc1`, the IC50 was found to be 1 nM.

The compound `CSc1cnc(OCCOc2ncnc(NS(=O)(=O)c3ccc(C(C)(C)C)cc3)c2-c2ccc3ccccc3c2)nc1` gave an IC50 of 0.29 nM.

Regarding `COc1cccc(Oc2c(NS(=O)(=O)c3ccc(C(C)(C)C)cc3)ncnc2OCCOc2nccc(OC)n2)c1`, the IC50 was above 100 nM.

In turn, `COc1ccc(-c2c(NS(=O)(=O)c3ccc(C(C)(C)C)cc3)ncnc2OCCOc2ncc(SC)cn2)cc1OC` registered an IC50 of 0.0085 nM.

Compound `COc1cccc(Oc2c(NS(=O)(=O)c3ccc(C(C)(C)C)cc3)ncnc2OCCOc2nccc3ccccc23)c1` had an IC50 above 100 nM.

`Cc1ccc(-c2c(NS(=O)(=O)c3ccc(C(C)(C)C)cc3)ncnc2OCCOc2ncc(-c3ccccn3)cn2)cc1` showed an IC50 of 0.036 nM. This counts as picomolar.

For `Cc1ccc(-c2c(NS(=O)(=O)c3cccc4ccccc34)ncnc2OCCOc2ncc(Br)cn2)cc1`, the IC50 amounted to 22 nM.

Regarding `Cc1ccc(-c2c(NS(=O)(=O)c3ccc(C(C)C)cc3)ncnc2OCCOc2ncc(Br)cn2)cc1`, the IC50 was 0.16 nM.

`COc1cccc(Oc2c(NS(=O)(=O)c3ccc(C(C)(C)C)cc3)ncnc2OCCOCc2ccccc2)c1` registered an IC50 of 170 nM.

The compound `Cc1ccc(-c2c(NS(=O)(=O)c3ccc(C(C)(C)C)cc3)ncnc2OCCOc2ncccn2)cc1` came in with an IC50 of 0.11 nM.

Compound `Cc1ccc(-c2c(NS(=O)(=O)c3ccc(C(C)(C)C)cc3)ncnc2OCCOc2ncc(Cl)cn2)cc1` [listing 2 of 2 here] returned an IC50 below 0.001 nM.

In turn, `CCC(C)(C)c1ccc(S(=O)(=O)Nc2ncnc(OCCOc3ncc(Br)cn3)c2-c2ccc(C)cc2)cc1` returned an IC50 below 0.001 nM.

In the case of `COc1cccc(Oc2c(NS(=O)(=O)c3ccc(C(C)(C)C)cc3)ncnc2OCCOc2ccncn2)c1`, the IC50 stood at 1.2 nM.

`Cc1ccc(-c2c(NS(=O)(=O)c3ccc(C(C)(C)C)cc3)ncnc2OCCO)cc1` yielded an IC50 above 100 nM.

The compound `COc1cccc(Oc2c(NS(=O)(=O)c3ccc(C(C)(C)C)cc3)ncnc2OCCOc2cnccn2)c1` yielded an IC50 of 24.5 nM. That is a double-digit nanomolar value.

`COc1ccc(-c2c(NS(=O)(=O)c3ccc(C(C)(C)C)cc3)ncnc2OCCOc2ncc(SC)cn2)cc1` gave an IC50 below 0.001 nM.

In turn, `CSc1cnc(OCCOc2ncnc(NS(=O)(=O)c3ccc(C(C)(C)C)cc3)c2-c2ccc3c(c2)OCO3)nc1` displayed an IC50 of 0.0011 nM.

`COc1cccc(Oc2c(NS(=O)(=O)c3ccc(C(C)(C)C)cc3)ncnc2SCCOc2ncccn2)c1` registered an IC50 of 25.8 nM.

In the case of `COc1cccc(Oc2c(NS(=O)(=O)c3ccc(C(C)(C)C)cc3)ncnc2OCCOc2ccc3ccccc3n2)c1`, the IC50 was found to be 15.2 nM.

In the case of `Cc1ccc(-c2c(NS(=O)(=O)c3ccc(C(C)(C)C)cc3)ncnc2OCCOc2ncc(-c3ccsc3)cn2)cc1`, the IC50 was below 0.001 nM.

In turn, `COc1cccc(Oc2c(NS(=O)(=O)c3ccc(C(C)(C)C)cc3)ncnc2OCCOc2nccs2)c1` returned an IC50 of 12 nM.

For `CCc1ccc(-c2c(NS(=O)(=O)c3ccc(C(C)(C)C)cc3)ncnc2OCCOc2ncc(SC)cn2)cc1`, the IC50 came out at 0.013 nM. Compared with the last compound, the IC50 is about 920-fold lower.

The compound `Cc1ccc(-c2c(NS(=O)(=O)c3ccc(Br)cc3)ncnc2OCCOc2ncc(Br)cn2)cc1` yielded an IC50 of 2.8 nM.

Regarding `Cc1ccc(-c2c(NS(=O)(=O)c3ccc(C(C)(C)C)cc3)ncnc2OCCOc2ncc(-c3cccs3)cn2)cc1`, the IC50 was below 0.001 nM.

Compound `COc1cccc(Oc2c(NS(=O)(=O)c3ccc(C(C)(C)C)cc3)ncnc2OCCCc2ncccn2)c1` had an IC50 above 100 nM.

Turning to `CSc1cnc(OCCOc2ncnc(NS(=O)(=O)c3ccc(C(C)(C)C)cc3)c2-c2ccc(Cl)cc2)nc1`, the IC50 is below 0.001 nM.

The compound `CSc1cnc(OCCOc2ncnc(NS(=O)(=O)c3ccc(C(C)(C)C)cc3)c2-c2ccncc2)nc1` came in with an IC50 of 9.9 nM.

`COc1cccc(Oc2c(NS(=O)(=O)c3ccc(C(C)(C)C)cc3)ncnc2OCCCOc2ncc(C)cn2)c1` showed an IC50 of 93.5 nM.

Compound `CSc1cnc(OCCOc2ncnc(NS(=O)(=O)c3ccc(C(C)(C)C)cc3)c2-c2cccs2)nc1` registered an IC50 of 0.89 nM.

In the case of `COc1cccc(Oc2c(NCCOc3ncccn3)ncnc2NS(=O)(=O)c2ccc(C(C)(C)C)cc2)c1`, the IC50 came out at 6.2 nM.
